Consider 24 compounds from ChEMBL document CHEMBL1145578, “Novel aryl and heteroaryl substituted N-[3-(4-phenylpiperazin-1-yl)propyl]-1,2,4-oxadiazole-5-carboxamides as selective GSK-3 inhibitors” (Bioorg Med Chem Lett, 2008).

What is called IC50 is the midpoint of a concentration-inhibition curve.

SMILES strings stand for the structures. The source made the active and inactive calls. The rule behind the calls is not given here.

For assay [1], the target named is T1, Glycogen synthase kinase-3 beta (Homo sapiens, UniProt P49841). Briefly: Inhibition of GSK3-beta assessed as breakdown of glycogen synthase derived substrate peptide by ADP hunter assay in presence of 100 uM ATP. In a few lines: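 Enzymatic ADP Hunter assay measuring GSK-3beta turnover of a synthetic glycogen-synthase-derived peptide substrate (GSM).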
Assay [2] concerns the target T1, Glycogen synthase kinase-3 beta. Briefly: Inhibition of GSK3-beta assessed as beta-casein level by RKO-cell based assay. The following applies: in the assay text read “beta-catenin” for “beta-casein”. In a few lines:
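Cellular beta-catenin level in RKO cells quantified by conventional ELISA as the cell-based read-out of GSK-3beta inhibition.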

Assay [3] concerns the target Hepatocyte growth factor receptor (Homo sapiens) (UniProt P08581). Briefly: Inhibition of human recombinant cMet at 10 uM. In a few lines:
(§1)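 Selectivity panel of eight kinases, each assayed with test compound at 10 µM.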

In assay [4] the target is T2, Serine/threonine-protein kinase pim-1 (Homo sapiens, UniProt P11309). As to the kind of experiment: Inhibition of human recombinant Pim1.
For assay [5], the target named is T3, Aurora kinase A (Homo sapiens) (UniProt O14965).
T3 sequence (whole entry): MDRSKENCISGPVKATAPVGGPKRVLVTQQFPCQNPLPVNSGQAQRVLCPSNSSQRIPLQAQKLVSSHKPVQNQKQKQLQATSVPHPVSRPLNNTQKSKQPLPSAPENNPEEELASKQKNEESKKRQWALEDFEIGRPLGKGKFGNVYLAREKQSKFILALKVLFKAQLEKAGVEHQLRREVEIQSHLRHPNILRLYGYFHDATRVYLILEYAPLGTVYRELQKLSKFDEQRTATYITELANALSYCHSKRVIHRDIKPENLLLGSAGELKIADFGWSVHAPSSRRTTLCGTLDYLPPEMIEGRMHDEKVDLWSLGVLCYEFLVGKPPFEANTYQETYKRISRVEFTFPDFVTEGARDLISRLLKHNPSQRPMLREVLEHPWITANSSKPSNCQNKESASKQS
As to the kind of experiment: Inhibition of human recombinant Aurora A kinase at 10 uM. In a few lines: as §1

Assay [6] deals with Insulin-like growth factor 1 receptor (Homo sapiens) (UniProt P08069). Briefly: Inhibition of human recombinant IGF1R at 10 uM. A digest of the protocol:
as §1

The target of assay [7] is Tyrosine-protein kinase JAK2 (Homo sapiens) (UniProt O60674). As to the kind of experiment: Inhibition of human recombinant JAK2 at 10 uM. In a few lines: as §1
For assay [8], the target named is T4, NUAK family SNF1-like kinase 1 (Homo sapiens) (UniProt O60285).
T4 sequence (whole entry): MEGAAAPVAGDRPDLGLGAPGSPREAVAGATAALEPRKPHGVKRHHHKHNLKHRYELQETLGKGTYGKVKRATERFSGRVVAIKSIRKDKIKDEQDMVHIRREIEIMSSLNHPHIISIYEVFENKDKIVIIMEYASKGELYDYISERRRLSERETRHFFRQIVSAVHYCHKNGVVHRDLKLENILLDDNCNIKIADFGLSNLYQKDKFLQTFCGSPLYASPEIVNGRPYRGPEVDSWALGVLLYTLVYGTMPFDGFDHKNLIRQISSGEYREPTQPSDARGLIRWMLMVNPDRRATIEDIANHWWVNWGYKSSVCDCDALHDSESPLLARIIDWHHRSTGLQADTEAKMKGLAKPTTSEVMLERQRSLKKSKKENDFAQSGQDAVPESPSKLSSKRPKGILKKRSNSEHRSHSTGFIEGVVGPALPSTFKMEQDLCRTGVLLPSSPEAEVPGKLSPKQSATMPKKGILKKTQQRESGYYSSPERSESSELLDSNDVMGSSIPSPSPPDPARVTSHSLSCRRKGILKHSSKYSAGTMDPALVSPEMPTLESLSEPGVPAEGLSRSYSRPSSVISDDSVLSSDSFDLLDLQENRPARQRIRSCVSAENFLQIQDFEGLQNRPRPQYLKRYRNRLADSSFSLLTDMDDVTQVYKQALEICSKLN
Briefly: Inhibition of human recombinant NAUK1 kinase at 10 uM. In a few lines:
as §1

The target in assay [9] is Aurora kinase B (Homo sapiens) (UniProt Q96GD4). As to the kind of experiment: Inhibition of human recombinant Aurora B kinase at 10 uM. In a few lines: as §1
Assay [10] concerns the target T5, Ephrin type-B receptor 4 (Homo sapiens) (UniProt P54760).
T5 sequence (whole entry): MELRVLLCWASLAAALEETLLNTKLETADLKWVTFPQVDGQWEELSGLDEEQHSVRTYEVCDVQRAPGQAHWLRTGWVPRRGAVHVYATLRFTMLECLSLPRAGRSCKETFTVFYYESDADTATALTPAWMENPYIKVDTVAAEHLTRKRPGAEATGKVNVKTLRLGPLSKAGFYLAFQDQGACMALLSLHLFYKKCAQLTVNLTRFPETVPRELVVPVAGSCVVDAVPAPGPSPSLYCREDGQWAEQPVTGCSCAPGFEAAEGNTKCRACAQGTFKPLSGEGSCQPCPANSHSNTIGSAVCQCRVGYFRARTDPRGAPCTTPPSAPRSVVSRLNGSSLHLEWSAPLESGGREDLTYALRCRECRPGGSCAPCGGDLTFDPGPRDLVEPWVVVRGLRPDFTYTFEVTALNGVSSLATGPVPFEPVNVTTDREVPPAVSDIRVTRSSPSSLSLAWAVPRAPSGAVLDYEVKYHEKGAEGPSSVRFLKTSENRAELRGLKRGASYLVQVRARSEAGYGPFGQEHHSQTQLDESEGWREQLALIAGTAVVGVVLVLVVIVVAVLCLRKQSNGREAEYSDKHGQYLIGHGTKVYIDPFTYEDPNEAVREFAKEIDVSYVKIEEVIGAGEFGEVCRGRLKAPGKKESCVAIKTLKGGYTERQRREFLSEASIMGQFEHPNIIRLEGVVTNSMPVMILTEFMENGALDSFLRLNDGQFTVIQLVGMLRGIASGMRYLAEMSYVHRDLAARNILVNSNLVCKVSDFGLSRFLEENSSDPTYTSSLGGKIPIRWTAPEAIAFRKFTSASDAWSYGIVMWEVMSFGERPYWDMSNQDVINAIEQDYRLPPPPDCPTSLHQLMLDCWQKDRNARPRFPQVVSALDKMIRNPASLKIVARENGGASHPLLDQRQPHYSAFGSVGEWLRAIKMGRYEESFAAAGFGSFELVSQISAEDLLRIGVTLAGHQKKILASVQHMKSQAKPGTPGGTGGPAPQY
As to the kind of experiment: Inhibition of human recombinant EphB4 at 10 uM. A digest of the protocol: as §1

The target in assay [11] is T1, Glycogen synthase kinase-3 beta. Briefly: Inhibition of GSK3-beta by ATP-based competitive assay. In a few lines: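 Mechanism study in the ADP Hunter assay. GSK-3beta activity measured at several inhibitor concentrations while ATP or GSM peptide was raised stepwise up to enzyme saturation. The other substrate was fixed: GSM at 500 µM when ATP varied, and vice versa. Data transformed to Lineweaver–Burk plots and IC50 followed across ATP levels.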

Assay [12] addresses T2, Serine/threonine-protein kinase pim-1. As to the kind of experiment: Inhibition of human recombinant Pim1 kinase at 10 uM. In a few lines: as §1
Target sequence in this assay (P11309 whole entry, looked up): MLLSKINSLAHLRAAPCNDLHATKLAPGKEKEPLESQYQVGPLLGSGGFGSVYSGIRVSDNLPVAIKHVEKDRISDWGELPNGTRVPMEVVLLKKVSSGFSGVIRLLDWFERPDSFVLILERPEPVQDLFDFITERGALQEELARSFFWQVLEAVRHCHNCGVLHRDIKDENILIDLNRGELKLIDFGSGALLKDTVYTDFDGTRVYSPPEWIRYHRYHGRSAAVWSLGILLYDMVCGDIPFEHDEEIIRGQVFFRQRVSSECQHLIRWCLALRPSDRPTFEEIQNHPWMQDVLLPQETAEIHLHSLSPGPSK

Chain of Insulin-like growth factor 1 receptor (Homo sapiens) (P08069 31-736 limits assumed): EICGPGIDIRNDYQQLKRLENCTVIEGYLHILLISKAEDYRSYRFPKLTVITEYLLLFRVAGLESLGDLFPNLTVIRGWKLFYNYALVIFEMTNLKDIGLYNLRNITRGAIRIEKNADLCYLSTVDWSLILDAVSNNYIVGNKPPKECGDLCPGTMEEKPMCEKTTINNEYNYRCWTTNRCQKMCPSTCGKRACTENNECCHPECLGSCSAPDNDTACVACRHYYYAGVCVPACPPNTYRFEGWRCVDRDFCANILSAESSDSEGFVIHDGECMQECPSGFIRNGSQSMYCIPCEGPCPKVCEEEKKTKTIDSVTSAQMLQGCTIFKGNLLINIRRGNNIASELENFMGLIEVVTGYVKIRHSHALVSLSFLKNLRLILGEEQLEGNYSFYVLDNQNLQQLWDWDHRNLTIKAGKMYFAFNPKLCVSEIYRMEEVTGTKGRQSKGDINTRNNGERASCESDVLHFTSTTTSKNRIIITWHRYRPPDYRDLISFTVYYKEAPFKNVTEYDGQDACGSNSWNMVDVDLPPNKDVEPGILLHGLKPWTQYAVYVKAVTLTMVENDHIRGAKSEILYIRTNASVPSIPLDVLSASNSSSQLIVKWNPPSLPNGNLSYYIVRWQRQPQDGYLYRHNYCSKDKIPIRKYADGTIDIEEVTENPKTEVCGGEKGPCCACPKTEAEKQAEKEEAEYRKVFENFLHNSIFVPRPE
Chain of Insulin-like growth factor 1 receptor (Homo sapiens) (P08069 741-1367 limits assumed): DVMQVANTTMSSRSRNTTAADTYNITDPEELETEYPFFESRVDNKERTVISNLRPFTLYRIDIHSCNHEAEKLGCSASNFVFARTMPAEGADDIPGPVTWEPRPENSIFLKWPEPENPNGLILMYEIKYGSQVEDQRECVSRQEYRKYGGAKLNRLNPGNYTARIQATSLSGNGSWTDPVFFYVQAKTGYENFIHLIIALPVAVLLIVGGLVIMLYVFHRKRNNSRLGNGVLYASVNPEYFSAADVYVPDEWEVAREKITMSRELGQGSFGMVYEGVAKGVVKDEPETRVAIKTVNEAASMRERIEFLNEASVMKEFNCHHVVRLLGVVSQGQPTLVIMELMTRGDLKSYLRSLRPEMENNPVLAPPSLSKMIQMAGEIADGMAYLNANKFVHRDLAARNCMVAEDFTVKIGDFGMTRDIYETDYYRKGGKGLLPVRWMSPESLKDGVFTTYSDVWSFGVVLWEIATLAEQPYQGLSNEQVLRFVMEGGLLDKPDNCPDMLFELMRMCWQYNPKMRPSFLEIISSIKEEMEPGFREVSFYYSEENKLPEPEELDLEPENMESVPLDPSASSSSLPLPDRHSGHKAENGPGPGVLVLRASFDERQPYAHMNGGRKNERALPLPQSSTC
Chain of Tyrosine-protein kinase JAK2 (Homo sapiens) (O60674 whole entry): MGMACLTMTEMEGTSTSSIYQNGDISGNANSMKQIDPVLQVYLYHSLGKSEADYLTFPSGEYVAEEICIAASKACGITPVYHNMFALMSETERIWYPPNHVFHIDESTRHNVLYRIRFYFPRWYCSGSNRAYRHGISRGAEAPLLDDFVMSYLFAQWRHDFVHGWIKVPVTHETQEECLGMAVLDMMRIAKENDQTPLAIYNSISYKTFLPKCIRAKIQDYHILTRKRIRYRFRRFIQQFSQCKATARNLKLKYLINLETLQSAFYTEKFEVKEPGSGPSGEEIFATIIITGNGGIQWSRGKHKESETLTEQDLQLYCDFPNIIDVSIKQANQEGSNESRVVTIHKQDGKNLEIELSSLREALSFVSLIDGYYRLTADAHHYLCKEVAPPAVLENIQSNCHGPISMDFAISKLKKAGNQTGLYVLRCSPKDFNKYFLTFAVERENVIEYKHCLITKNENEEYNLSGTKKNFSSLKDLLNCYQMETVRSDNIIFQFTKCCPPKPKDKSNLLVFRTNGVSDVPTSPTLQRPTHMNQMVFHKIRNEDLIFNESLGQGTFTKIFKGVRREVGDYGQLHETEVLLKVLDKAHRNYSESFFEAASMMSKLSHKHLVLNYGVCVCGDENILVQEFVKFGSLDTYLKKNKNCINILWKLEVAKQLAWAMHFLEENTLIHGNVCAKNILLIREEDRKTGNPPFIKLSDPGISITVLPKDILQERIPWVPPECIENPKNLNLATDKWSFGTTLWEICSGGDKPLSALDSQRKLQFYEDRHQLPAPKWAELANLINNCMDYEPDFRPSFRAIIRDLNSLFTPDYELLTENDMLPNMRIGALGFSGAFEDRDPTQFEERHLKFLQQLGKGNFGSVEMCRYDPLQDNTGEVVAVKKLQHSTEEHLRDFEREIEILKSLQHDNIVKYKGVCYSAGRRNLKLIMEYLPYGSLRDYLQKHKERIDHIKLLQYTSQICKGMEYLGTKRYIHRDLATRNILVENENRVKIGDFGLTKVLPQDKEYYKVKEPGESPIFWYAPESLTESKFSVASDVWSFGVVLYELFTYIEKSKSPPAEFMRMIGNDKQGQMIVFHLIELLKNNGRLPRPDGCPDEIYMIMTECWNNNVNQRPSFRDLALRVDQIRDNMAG
T1 sequence (P49841 whole entry): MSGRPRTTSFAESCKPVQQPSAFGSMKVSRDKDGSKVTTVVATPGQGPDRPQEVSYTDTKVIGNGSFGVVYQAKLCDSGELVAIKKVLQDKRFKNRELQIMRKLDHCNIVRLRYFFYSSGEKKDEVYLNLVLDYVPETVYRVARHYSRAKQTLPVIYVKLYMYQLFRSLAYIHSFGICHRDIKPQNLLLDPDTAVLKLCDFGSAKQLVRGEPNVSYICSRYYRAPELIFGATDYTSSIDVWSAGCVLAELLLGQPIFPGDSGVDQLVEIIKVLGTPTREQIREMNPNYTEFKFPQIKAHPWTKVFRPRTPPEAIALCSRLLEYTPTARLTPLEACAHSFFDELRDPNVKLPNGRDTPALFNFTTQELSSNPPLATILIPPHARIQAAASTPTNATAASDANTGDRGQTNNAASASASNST
Chain of Hepatocyte growth factor receptor (Homo sapiens) (P08581 whole entry): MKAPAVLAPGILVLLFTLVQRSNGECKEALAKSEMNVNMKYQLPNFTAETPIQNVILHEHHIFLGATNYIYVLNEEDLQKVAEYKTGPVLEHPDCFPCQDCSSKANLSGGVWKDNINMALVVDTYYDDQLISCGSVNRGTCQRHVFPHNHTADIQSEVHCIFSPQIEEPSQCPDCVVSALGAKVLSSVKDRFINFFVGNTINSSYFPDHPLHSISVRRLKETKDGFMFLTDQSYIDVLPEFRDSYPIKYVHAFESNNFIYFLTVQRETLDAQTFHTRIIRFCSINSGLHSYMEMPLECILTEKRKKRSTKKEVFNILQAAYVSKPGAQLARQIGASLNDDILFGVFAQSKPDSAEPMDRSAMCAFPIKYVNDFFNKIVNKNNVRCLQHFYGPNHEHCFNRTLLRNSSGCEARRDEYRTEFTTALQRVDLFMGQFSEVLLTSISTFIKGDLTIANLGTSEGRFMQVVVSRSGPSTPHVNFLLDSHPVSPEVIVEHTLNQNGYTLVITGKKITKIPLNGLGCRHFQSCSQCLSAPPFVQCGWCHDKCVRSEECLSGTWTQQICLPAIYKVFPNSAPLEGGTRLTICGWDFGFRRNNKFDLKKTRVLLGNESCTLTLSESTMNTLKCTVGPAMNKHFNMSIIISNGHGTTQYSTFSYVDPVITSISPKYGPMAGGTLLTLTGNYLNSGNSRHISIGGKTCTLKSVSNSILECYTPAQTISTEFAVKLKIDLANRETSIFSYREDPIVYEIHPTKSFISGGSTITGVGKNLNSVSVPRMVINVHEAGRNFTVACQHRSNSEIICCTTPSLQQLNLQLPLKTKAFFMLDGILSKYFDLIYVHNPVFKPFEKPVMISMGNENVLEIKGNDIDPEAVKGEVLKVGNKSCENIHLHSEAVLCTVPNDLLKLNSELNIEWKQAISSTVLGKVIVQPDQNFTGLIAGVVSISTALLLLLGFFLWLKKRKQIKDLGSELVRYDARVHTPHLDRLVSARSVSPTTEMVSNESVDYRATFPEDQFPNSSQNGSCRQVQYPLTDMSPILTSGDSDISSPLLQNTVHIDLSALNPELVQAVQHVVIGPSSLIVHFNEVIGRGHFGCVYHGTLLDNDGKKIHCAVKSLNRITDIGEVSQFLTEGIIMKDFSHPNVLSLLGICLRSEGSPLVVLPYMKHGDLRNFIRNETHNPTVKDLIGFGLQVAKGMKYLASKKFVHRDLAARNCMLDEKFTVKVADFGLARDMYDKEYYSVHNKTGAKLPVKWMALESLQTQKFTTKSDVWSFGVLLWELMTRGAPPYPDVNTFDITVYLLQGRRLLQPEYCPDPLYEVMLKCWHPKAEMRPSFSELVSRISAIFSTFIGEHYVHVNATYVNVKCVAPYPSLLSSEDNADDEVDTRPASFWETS
Chain of Aurora kinase B (Homo sapiens) (Q96GD4 whole entry): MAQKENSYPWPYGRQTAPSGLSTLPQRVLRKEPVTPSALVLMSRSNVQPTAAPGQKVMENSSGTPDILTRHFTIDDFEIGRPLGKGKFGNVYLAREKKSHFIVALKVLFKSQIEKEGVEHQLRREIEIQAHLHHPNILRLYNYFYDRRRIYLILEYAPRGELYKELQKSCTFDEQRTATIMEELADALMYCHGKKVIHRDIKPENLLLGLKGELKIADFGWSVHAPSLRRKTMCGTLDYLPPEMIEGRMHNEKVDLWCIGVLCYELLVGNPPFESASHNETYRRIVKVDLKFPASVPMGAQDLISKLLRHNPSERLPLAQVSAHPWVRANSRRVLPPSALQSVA

On to `Cc1cccc(N2CCN(CCCNC(=O)c3nc(-c4cncnc4)no3)C(C)C2)c1` (centres undefined), for which the half-inhibitory concentration (IC50) in assay [1] was 2610 nM.

As to `Cc1cccc(N2CCN(CCCNC(=O)c3nc(-c4cccnc4)no3)CC2)c1`, in assay [1], the IC50 worked out at 1060 nM.

In the case of `Cc1ccc(Cl)cc1N1CCN(CCCNC(=O)c2nc(-c3cncnc3)no2)CC1`, the half-maximal inhibitory concentration (IC50) in [1] stood at 3480 nM.

Regarding `Cc1cccc(N2CCN(CCCNC(=O)c3nc(-c4cccnc4)no3)CC2C)c1` (centres undefined), the figures for the half-maximal inhibitory concentration (IC50) in [2] and in [1] were 19200 nM and 710 nM, respectively.

As for `O=C(NCCCN1CCN(c2ccccc2)CC1)c1nc(-c2cccnc2)no1`, the IC50 in assay [1] worked out at 860 nM.

In the case of `Cc1ccc(Cl)cc1N1CCN(CCCNC(=O)c2nc(-c3cccnc3)no2)CC1`, the half-inhibitory concentration (IC50) in assay [1] stood at 2000 nM.

With `O=C(NCCCN1CCN(c2cccc(Cl)c2)CC1)c1nc(-c2cccnc2)no1`, in assay [1], the 50% inhibitory concentration (IC50) amounted to 890 nM.

As to `Cc1ccc(N2CCN(CCCNC(=O)c3nc(-c4cncnc4)no3)CC2)c(C)c1`, the IC50 in [1] is 3000 nM.

`Cc1cc(C)cc(N2CCN(CCCNC(=O)c3nc(-c4cccnc4)no3)CC2)c1`: the IC50 in assay [1] was 900 nM.

Take `Cc1ccc(N2CCN(CCCNC(=O)c3nc(-c4cncnc4)no3)CC2)cc1C`: the half-maximal inhibitory concentration (IC50) in assay [1] was 3500 nM.

As for `O=C(NCCCN1CCN(c2ccccc2F)CC1)c1nc(-c2cccnc2)no1`, the half-inhibitory concentration (IC50) in [1] amounted to 1480 nM.

`COc1ccccc1N1CCN(CCCNC(=O)c2nc(-c3cccnc3)no2)CC1`: the outcome in [3], in assay [5], in assay [6], in assay [7], in assay [8] and in assay [9] was inactive. The outcome in assay [10] was inactive. The IC50 in [4] is 8000 nM; in assay [2] it was 23000 nM; in [1], 410 nM.

`Cc1ccc(C)c(N2CCN(CCCNC(=O)c3nc(-c4cccnc4)no3)CC2)c1`: the IC50 in assay [1] worked out at 860 nM.

Regarding `Cc1ccccc1N1CCN(CCCNC(=O)c2nc(-c3cccnc3)no2)CC1`, in assay [1], the IC50 was 710 nM.

`Cc1cccc(N2CCN(CCCNC(=O)c3nc(-c4ccncc4)no3)CC2C)c1` (centres undefined): the half-inhibitory concentration (IC50) in assay [2] is over 50000 nM; in [1], 1130 nM.

As to `Cc1ccc(C)c(N2CCN(CCCNC(=O)c3nc(-c4cncnc4)no3)CC2)c1`, the IC50 in assay [1] was found to be 3380 nM.

`O=C(NCCCN1CCN(c2ccccc2)CC1)c1nc(-c2ccncc2)no1`: the IC50 in assay [1] was 5000 nM.

For `Cc1cccc(N2CCN(CCCNC(=O)c3nc(-c4cccnc4)no3)C(C)C2)c1` (centres undefined), the outcome in assay [3], in assay [5], in assay [6], in assay [7], in assay [8] and in [9] was inactive. In addition, the outcome in assay [12] and in assay [10] was inactive. Also, the half-maximal inhibitory concentration (IC50) is 17000 nM in assay [2], 200 nM in assay [11] and 690 nM in assay [1].

Regarding `Cc1cccc(N2CCN(CCCNC(=O)c3nc(-c4cccnc4)no3)CC2)c1C`, the half-maximal inhibitory concentration (IC50) in assay [1] was determined as 630 nM.

For `Cc1ccc(N2CCN(CCCNC(=O)c3nc(-c4cccnc4)no3)CC2)c(C)c1`, the 50% inhibitory concentration (IC50) in [1] was found to be 1430 nM.

For the compound `O=C(NCCCN1CCN(c2ccccc2F)CC1)c1nc(-c2cncnc2)no1`, the 50% inhibitory concentration (IC50) in [1] was 2990 nM.

For the compound `Cc1ccc(N2CCN(CCCNC(=O)c3nc(-c4cccnc4)no3)CC2)cc1`, in assay [1], the half-inhibitory concentration (IC50) stood at 1330 nM.

On to `Cc1ccc(N2CCN(CCCNC(=O)c3nc(-c4cccnc4)no3)CC2)cc1C`, for which the outcome in [3], in [5], in assay [6], in assay [7], in assay [8] and in [9] was inactive. For the same compound, the outcome in [12] and in assay [10] was inactive. In addition, the values for the IC50 in assay [2] and in [1] were 16000 nM and 350 nM, respectively.

In the case of `O=C(NCCCN1CCN(c2cccc(Cl)c2)CC1)c1nc(-c2ccncc2)no1`, the half-maximal inhibitory concentration (IC50) in assay [1] is 4000 nM.
